# Experiments:
# Assay type in all cases: functional
# Candida albicans [1] = assay: In vitro Evaluation of minimum inhibitory concentration against Candida albicans 76
# Method in brief: (§1)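 Stocks are 800 μg/mL in 50% ethanol. Each plate gets 10 μL of inoculum at 10^5 cfu/mL. Incubation at 25 °C, 48 h for yeasts and 120 h for dermatophytes and molds. Organisms are ATCC strains or clinical isolates.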
# Rhodotorula mucilaginosa = assay: In vitro evaluation of minimum inhibitory concentration against Rhodotorula rubra 16; method in brief: as §1
# Mus sp. [2] = assay: In vivo evaluation of % survival rate after peroral administration on 5th day at dose 2.5 mg/kg; conditions: Mus sp., po
# Aspergillus flavus = assay: In vivo Evaluation of minimum inhibitory concentration against Aspergillus flavus 19; conditions: in the assay text read “In vitro” for “In vivo”; method in brief: as §1
# Kluyveromyces marxianus = assay: In vitro evaluation of minimum inhibitory concentration against Candida pseudotropicalis 13; method in brief: as §1
# Candida albicans [3] = assay: […] Evaluation of minimum inhibitory concentration against Candida albicans 60; method in brief: as §1
# Mus sp. [4] = assay: In vivo evaluation of % survival rate after peroral administration on 9th day at dose 2.5 mg/kg; conditions: Mus sp., po
# Mus sp. [5] = assay: In vivo evaluation of % survival rate after peroral administration on 7th day at dose 1 mg/kg; conditions: route oral, 1 mg/kg
# Mus sp. [6] = assay: In vivo evaluation of % survival rate after peroral administration on 5th day at dose 1 mg/kg; conditions: route oral, 1 mg/kg
# Candida albicans [7] = assay: […] Evaluation of minimum inhibitory concentration against Candida albicans 406; method in brief: as §1
# Candida parapsilosis = assay: In vitro evaluation of minimum inhibitory concentration against Candida parapsilosis 61; method in brief: as §1
# Mus sp. [8] = assay: In vivo evaluation of % survival rate after peroral administration on 9th day at dose 1 mg/kg; conditions: route oral, 1 mg/kg
# Candida tropicalis = assay: In vitro evaluation of minimum inhibitory concentration against Candida tropicalis 2.11; method in brief: as §1
# Mus sp. [9] = assay: In vivo evaluation of % survival rate after peroral administration on 7th day at dose 2.5 mg/kg; conditions: Mus sp., po
# [10] = system: Meyerozyma guilliermondii; assay: In vitro Evaluation of minimum inhibitory concentration against Candida guilliermondii 26; method in brief: as §1
# Mus sp. [11] = assay: In vivo evaluation of % survival rate after peroral administration on 3rd day at dose 2.5 mg/kg; conditions: Mus sp., po
compound,measurement,setting,value
C[C@H]1N(C(=O)c2ccc(C(F)(F)F)cc2)CC(=O)O[C@@]1(Cn1cncn1)c1ccc(Cl)cc1Cl (racemic),MIC,Candida albicans [1],20 µg/mL
same,MIC,Rhodotorula mucilaginosa,80 µg/mL
same,survival at 2.5 mg/kg,Mus sp. [2],100%
same,MIC,Aspergillus flavus,> 80 µg/mL
same,MIC,Kluyveromyces marxianus,20 µg/mL
same,MIC,Candida albicans [3],10 µg/mL
same,survival at 2.5 mg/kg,Mus sp. [4],100%
same,Survival,Mus sp. [5],55%
same,Survival,Mus sp. [6],80%
same,MIC,Candida albicans [7],5 µg/mL
same,MIC,Candida parapsilosis,40 µg/mL
same,Survival,Mus sp. [8],45%
same,MIC,Candida tropicalis,80 µg/mL
same,survival at 2.5 mg/kg,Mus sp. [9],100%
same,MIC,[10],80 µg/mL
same,survival at 2.5 mg/kg,Mus sp. [11],100%

# Reference: ChEMBL document CHEMBL1128448, “Synthesis and antifungal activity of new azole derivatives containing an N-acylmorpholine ring” (1995)
